Results taken from ChEMBL document CHEMBL3259662 (ACS Med Chem Lett, 2014).
Converted amounts (≈) assume the structure as drawn. The source made the active and inactive calls. The rule behind the calls is not given here.

Assays:
Candida albicans = experiment: Antifungal activity against Candida albicans by CLSI method; assay type: functional, organism-based
Aspergillus fumigatus = experiment: Antifungal activity against Aspergillus fumigatus by CLSI method; assay type: functional, organism-based
Escherichia coli = experiment: Antibacterial activity against Escherichia coli ATCC 35218 after 16 to 20 hrs by CLSI method; assay type: functional, organism-based
Nakaseomyces glabratus = experiment: Antifungal activity against Candida glabrata by CLSI method; assay type: functional, organism-based
Pichia kudriavzevii = experiment: Antifungal activity against Candida krusei by CLSI method; assay type: functional, organism-based
Cryptococcus neoformans [1] = experiment: Antifungal activity against Cryptococcus neoformans ATCC 90113 after 70 to 74 hrs by CLSI method; assay type: functional, organism-based; conditions: for IC50 / MIC: Cryptococcus neoformans, ATCC 90113
How it was run: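 Growth inhibition of C. neoformans per the CLSI protocol. […] MIC is the lowest test concentration with no detectable growth. MFC is the lowest concentration killing 100% of the organism.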

Cryptococcus neoformans [2] = experiment: Antifungal activity against Cryptococcus neoformans ATCC 90113 at 20 ug/ml after 70 to 74 hrs by CLSI method; assay type: functional, organism-based
How it was run: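 C. neoformans screened per the CLSI protocol at the highest tested concentration of 20 μg/mL. Compounds showing no activity at this level were scored not active.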

SK-MEL = experiment: Cytotoxicity against human SK-MEL cells assessed as cell viability after 48 hrs by neutral red uptake assay; assay type: cell-based
How it was run: (§1)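 Neutral red uptake assay in human cancer lines SK-MEL, KB, BT-549 and SK-OV-3 and in noncancerous mammalian kidney cells VERO and LLC-PK1. The highest tested concentration was 10 μg/mL.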

KB = experiment: Cytotoxicity against human KB cells assessed as cell viability after 48 hrs by neutral red uptake assay; assay type: cell-based; how it was run: as §1
BT-549 = experiment: Cytotoxicity against human BT549 cells assessed as cell viability after 48 hrs by neutral red uptake assay; assay type: cell-based; conditions: bt-549, 48 h; how it was run: as §1
SK-OV-3 = experiment: Cytotoxicity against human SKOV3 cells assessed as cell viability after 48 hrs by neutral red uptake assay; assay type: cell-based; conditions: sk-ov-3, 48 h; how it was run: as §1
Vero = experiment: Cytotoxicity against African green monkey Vero cells assessed as cell viability after 48 hrs by neutral red uptake assay; assay type: cell-based; conditions: chlorocebus sabaeus; how it was run: as §1
LLC-PK1 = experiment: Cytotoxicity against pig LLC-PK1 cells assessed as cell viability after 48 hrs by neutral red uptake assay; assay type: cell-based, Sus scrofa; conditions: llc-pk1, 48 h; how it was run: as §1
[3] = Selectivity index, ratio of cytotoxicity for human SK-MEL cells to IC50 for Cryptococcus neoformans ATCC 90113; assay type: toxicity, cell-based; conditions: read-out: Selectivity Index
[4] = Selectivity index, ratio of cytotoxicity for human KB cells to IC50 for Cryptococcus neoformans ATCC 90113; assay type: toxicity, cell-based; conditions: read-out: Selectivity Index
[5] = Selectivity index, ratio of cytotoxicity for human BT549 cells to IC50 for Cryptococcus neoformans ATCC 90113; assay type: toxicity, cell-based, BT-549; conditions: read-out: Selectivity Index
[6] = Selectivity index, ratio of cytotoxicity for human SKOV3 cells to IC50 for Cryptococcus neoformans ATCC 90113; assay type: toxicity, cell-based, SK-OV-3; conditions: read-out: Selectivity Index
[7] = Selectivity index, ratio of cytotoxicity for African green monkey Vero cells to IC50 for Cryptococcus neoformans ATCC 90113; assay type: toxicity, cell-based; conditions: read-out: Selectivity Index
[8] = Selectivity index, ratio of cytotoxicity for pig LLC-PK1 cells to IC50 for Cryptococcus neoformans ATCC 90113; assay type: toxicity, cell-based; conditions: read-out: Selectivity Index
[9] = Retention time of the compound by reverse phase HPLC analysis; assay type: physicochemical
How it was run: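 Reverse-phase HPLC on a C-18 column (25 cm × 4.6 mm, 5 μM) at 1 mL/min over 40 min. The gradient ran 85−5% with A = 0.1% TFA in H2O and B = 0.1% TFA in CH3CN. Detection was at 220 nm.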

Staphylococcus aureus [10] = experiment: Antibacterial activity against Staphylococcus aureus ATCC 29213 by CLSI method; assay type: functional, organism-based
Staphylococcus aureus [11] = experiment: Antibacterial activity against methicillin-resistant Staphylococcus aureus ATCC 33591 after 16 to 20 hrs by CLSI method; assay type: functional, organism-based
Cryptococcus neoformans [12] = experiment: Ratio of amphotericin B MFC to compound MFC for Cryptococcus neoformans ATCC 90113 after 70 to 74 hrs by CLSI method; assay type: functional

Structure (SMILES) | Activity (Candida albicans) | Activity (Aspergillus fumigatus) | Activity (Escherichia coli) | Activity (Nakaseomyces glabratus) | Activity (Pichia kudriavzevii) | IC50 (Cryptococcus neoformans [1]) | Activity (SK-MEL) | Activity (KB) | Activity (BT-549) | Activity (SK-OV-3) | Activity (Vero) | Activity (LLC-PK1) | selectivity ratio [3] | selectivity ratio [4] | selectivity ratio [5] | selectivity ratio [6] | selectivity ratio [7] | selectivity ratio [8] | MFC100 (Cryptococcus neoformans [1]) | MIC (Cryptococcus neoformans [1]) | also measured
COC(=O)[C@H](CCCNC(=N)N)NC(=O)[C@H](Cc1c[nH]c(-c2ccc(C)cc2)n1)NC(=O)[C@H](CCCNC(=N)N)NC(=O)OC(C)(C)C | inactive | inactive | inactive | inactive | inactive | 9.71 µg/mL (≈ 14.5 µM) | > 10 µg/mL | > 10 µg/mL | > 10 µg/mL | > 10 µg/mL | > 10 µg/mL | > 10 µg/mL | > 1 | > 1 | > 1 | > 1 | > 1 | > 1 | – | – | Activity (Cryptococcus neoformans [2]): inactive; Retention_time [9]: 14.76 min
CC(C)(C)OC(=O)N[C@@H](CCCNC(=N)N)C(=O)N[C@@H](Cc1c[nH]c(-c2ccc(-c3ccccc3)cc2)n1)C(=O)N[C@@H](CCCNC(=N)N)C(=O)NCc1ccccc1 | inactive | inactive | inactive | inactive | inactive | 0.2 µg/mL (≈ 0.247 µM) | > 10 µg/mL | > 10 µg/mL | > 10 µg/mL | > 10 µg/mL | > 10 µg/mL | > 10 µg/mL | > 50 | > 50 | > 50 | > 50 | > 50 | > 50 | 0.31 µg/mL (≈ 0.383 µM) | 0.31 µg/mL (≈ 0.383 µM) | IC50 (Staphylococcus aureus [10]): 6.88 µg/mL (≈ 8.5 µM); MBC100 (Staphylococcus aureus [10]): inactive; MIC (Staphylococcus aureus [10]): 20 µg/mL (≈ 24.7 µM); MBC100 (Staphylococcus aureus [11]): 20 µg/mL (≈ 24.7 µM); MIC (Staphylococcus aureus [11]; Staphylococcus aureus, ATCC 33591): 20 µg/mL (≈ 24.7 µM); IC50 (Staphylococcus aureus [11]; Staphylococcus aureus, ATCC 33591, read-out: IC50): 10.8 µg/mL (≈ 13.3 µM); Retention_time [9]: 24.04 min; Ratio (Cryptococcus neoformans [12]): 4
COc1ccc(-c2nc(C[C@H](NC(=O)[C@@H](N)CCCNC(=N)N)C(=O)N[C@@H](CCCNC(=N)N)C(=O)NCc3ccccc3)c[nH]2)cc1 | inactive | inactive | inactive | inactive | inactive | 0.43 µg/mL (≈ 0.649 µM) | > 10 µg/mL | > 10 µg/mL | > 10 µg/mL | > 10 µg/mL | > 10 µg/mL | > 10 µg/mL | > 23.3 | > 23.3 | > 23.3 | > 23.3 | > 23.3 | > 23.3 | 0.63 µg/mL (≈ 0.951 µM) | 0.63 µg/mL (≈ 0.951 µM) | Ratio (Cryptococcus neoformans [12]): 2
N=C(N)NCCC[C@H](NC(=O)[C@H](Cc1c[nH]c(-c2ccc(-c3ccccc3)cc2)n1)NC(=O)[C@@H](N)CCCNC(=N)N)C(=O)NCc1ccccc1 | inactive | inactive | inactive | inactive | inactive | 0.1 µg/mL (≈ 0.141 µM) | > 10 µg/mL | > 10 µg/mL | > 10 µg/mL | > 10 µg/mL | > 10 µg/mL | > 10 µg/mL | > 100 | > 100 | > 100 | > 100 | > 100 | > 100 | 0.16 µg/mL (≈ 0.226 µM) | 0.16 µg/mL (≈ 0.226 µM) | IC50 (Staphylococcus aureus [10]): 15.4 µg/mL (≈ 21.7 µM); MBC100 (Staphylococcus aureus [10]): inactive; MIC (Staphylococcus aureus [10]): inactive; IC50 (Staphylococcus aureus [11]): Not Active; MBC100 (Staphylococcus aureus [11]): inactive; MIC (Staphylococcus aureus [11]): inactive; Ratio (Cryptococcus neoformans [12]): 8
